Compounds with a hit are over-represented: about 3.1% of the library has one in this group of screens.
KCNK9 block: inhibitors of human KCNK9 two-pore domain potassium channel; AID 488922; 310,000 tested, 1.2% active; Q9NPC2; B-score at 10 µM; HEK293 KCNK9, FluxOR thallium flux fluorescence; active compounds read low;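 active means ratio B-score over 3 SD below the library mean, with starting fluorescence within 5 SD of its mean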;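 further: negative B-score means less thallium flux so channel inhibition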
KCNK3 block: human KCNK3 channel inhibition, primary screen | O14649 | B-score at 10 µM | 340,000 tested, 0.84% active | CHO-KCNK3 thallium flux, FluxOR fluorescence; active compounds read low;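 active means B-score under library mean minus 4 SD, starting fluorescence ratio at most library mean plus 5 SD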;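 further: more negative B-score means stronger inhibition of thallium flux through KCNK3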
Target sequence (O14649 whole entry, looked up): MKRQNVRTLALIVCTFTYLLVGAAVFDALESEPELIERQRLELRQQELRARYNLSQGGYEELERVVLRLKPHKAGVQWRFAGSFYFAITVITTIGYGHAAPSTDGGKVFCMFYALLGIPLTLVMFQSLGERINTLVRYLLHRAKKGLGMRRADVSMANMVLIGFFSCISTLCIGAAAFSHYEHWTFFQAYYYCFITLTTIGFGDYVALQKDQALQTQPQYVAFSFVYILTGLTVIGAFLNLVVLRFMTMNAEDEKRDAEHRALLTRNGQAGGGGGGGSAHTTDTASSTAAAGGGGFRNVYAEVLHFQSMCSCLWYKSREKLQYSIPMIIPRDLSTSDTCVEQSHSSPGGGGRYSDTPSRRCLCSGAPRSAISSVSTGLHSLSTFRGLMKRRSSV
hERG protect: hERG (human) protection from proarrhythmic block; Q12809; CHO-hERG, FluxOR thallium flux, dofetilide IC70 present; activation (rescue from dofetilide block), less the hit threshold, % at 10 µM; 310,000 tested, 0.51% active;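 active means activation above the mean of controls blocked by dofetilide plus 5 SD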;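 further: thallium influx through hERG after potassium depolarization seen as dye fluorescence rise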
KCNQ1 inh: blocks the human KCNQ1 potassium channel | P51787 | AID 2642 | CHO-K1 KCNQ1, FluxOR thallium flux fluorescence; active compounds read high | 310,000 tested, 1.3% active | B-score at 10 µM;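 active means compounds whose thallium flux B-score, printed positive for inhibition, exceeds three library SD while starting fluorescence stays within three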;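 further: channel opened by potassium depolarization with thallium stimulus after 20 min compound exposure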
KCNQ1 act: human KCNQ1 channel potentiation or activation. P51787. CHO-K1 KCNQ1, thallium flux FluxOR fluorescence; active compounds read high. B-score at 10 µM. 310,000 tested, 0.35% active;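 active means fluorescence ratio B-score, a plate-corrected score, at least three library SD, with initial intensity B-score within 5 SD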
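Assay system: stable KCNQ1 CHO-K1 line; medium: assay buffer, equal DMSO in all wells; timing: 90 min dye loading and 20 min compound exposure, both at room temperature; technique: kinetic FluxOR thallium fluorescence, 10-s 1-Hz baseline, 110-s post-stimulus read; read-out basis: B score of baseline-normalized fluorescence ratio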
* hit, by the source's call.

For COC(=O)C1=C(c2ccc(F)cc2OCc2ccccc2)C[C@@H]2CC[C@H]1N2C(=O)NCc1ccc([N+](=O)[O-])cc1 the results were KCNK3 block inactive.
Screening COc1ccc([C@@H](O)[C@@H](N)c2ccccc2)cc1 returned KCNK9 block inactive, KCNK3 block inactive, hERG protect -6.4, KCNQ1 inh inactive and KCNQ1 act inactive.
Screening Cc1cccn2c(=O)c3c(nc12)N1CCC(Cc2ccccc2)CC1C1(C3)C(=O)N(C)C(=O)N(C)C1=O (centres undefined) returned KCNK9 block -6.63*, KCNK3 block inactive, hERG protect -11.3, KCNQ1 inh inactive and KCNQ1 act inactive.
For c1ccc2c(CNC3CCCCC3)c[nH]c2c1 the results were KCNK9 block -7.06*, hERG protect -8.3, KCNQ1 inh inactive and KCNQ1 act inactive.
For CCCn1c(C)c(C(=O)c2cccc3ccccc23)c2ccccc21 the results were KCNK3 block -10.5*.
`Cc1cccc(OP(=O)(Oc2ccccc2)OC(c2ccccc2)C(F)(F)F)c1` (centres undefined) gave KCNK9 block inactive, KCNK3 block inactive, hERG protect -11.2, KCNQ1 inh 8* and KCNQ1 act inactive.
O=c1[nH]c(=S)[nH]c(O)c1N=Nc1ccc(S(=O)(=O)N2CCc3ccccc32)cc1 was read as KCNK9 block inactive, KCNK3 block inactive, hERG protect 12.7*, KCNQ1 inh inactive and KCNQ1 act inactive.
For CSc1ccc(CN2CCN(C(=O)Cc3ccccc3)CC2)cc1 the results were KCNK9 block inactive, KCNK3 block inactive, hERG protect -1.3, KCNQ1 inh inactive and KCNQ1 act inactive.
Screening O=c1[nH]c(=S)[nH]c(O)c1/C=C1/C=c2ccccc2=N1 returned KCNK9 block inactive, KCNK3 block inactive, hERG protect 45.2*, KCNQ1 inh inactive and KCNQ1 act inactive.
Screening CC[n+]1c(-c2ccccc2)c2cc(N)ccc2c2ccc(N)cc21 returned KCNK3 block inactive.
`CCN1/C(=C\C=C\C2=[N+](CC)c3ccccc3C2(C)C)C(C)(C)c2ccccc21` gave KCNK9 block inactive, KCNK3 block inactive, hERG protect -55.6, KCNQ1 inh 21* and KCNQ1 act inactive.
For CCOS(C)(=O)=O the results were KCNK3 block inactive.
For Cc1ccc(/C=C2\C(=O)NC(=S)N(c3ccc(F)cc3)C2=O)s1 the results were KCNK9 block inactive, KCNK3 block inactive, hERG protect 11.4*, KCNQ1 inh inactive and KCNQ1 act inactive.
For O=[N+]([O-])c1ccccc1-c1cc(-c2ccccc2)cc(-c2ccccc2)[n+]1Cc1ccccc1Cl the results were KCNK9 block -8*, hERG protect -29.8, KCNQ1 inh 8* and KCNQ1 act inactive.
For COC1=CCC2([N+](=O)[O-])CN(C)CC1([N+](=O)[O-])C2 (centres undefined) the results were KCNK9 block inactive, KCNK3 block inactive, hERG protect -6.8, KCNQ1 inh inactive and KCNQ1 act inactive.
Screening O=C(CCCN1CCC2(CC1)C(=O)NCN2c1ccccc1)c1ccc(F)cc1 returned KCNK9 block inactive, KCNK3 block inactive, hERG protect -15.3, KCNQ1 inh inactive and KCNQ1 act 23*.
Screening CC12CCC(=O)C=C1CC(N1CC1)C1C2CCC2(C)C(O)CCC12 (centres undefined) returned KCNK3 block inactive.
`O=C(c1ccc(F)cc1)C(Cc1ccccc1)N1CCCCC1` (centres undefined) gave KCNK9 block inactive, KCNK3 block inactive, hERG protect -6.5, KCNQ1 inh inactive and KCNQ1 act inactive.
Screening C/C1=C\[C@@H](C)C/C=C/[C@H]2[C@@H]3O[C@]3(C)[C@@H](C)[C@H]3[C@H](Cc4c[nH]c5ccccc45)NC(=O)[C@]32C(=O)/C=C/C(=O)[C@@H]1O returned KCNK9 block inactive, KCNK3 block inactive, hERG protect -0.6, KCNQ1 inh inactive and KCNQ1 act 22*.
For CCCNC(=O)N1[C@H]2CC[C@@H]1C(C(=O)OC)=C(c1ccc(OC(F)(F)F)cc1)C2 the results were KCNK3 block inactive.

From PubChem BioAssay
